Test results as given in ChEMBL document CHEMBL1132441, “Further studies on oxygenated tryptamines with LSD-like activity incorporating a chiral pyrrolidine moiety into the side chain” (J Med Chem, 1999).
Values joined by “and” are separate entries in the source; they are usually repeats but may differ in a detail not shown here. Equal entries are not always repeated.

Key:
[1] = target: 5-hydroxytryptamine receptor 2A (Rattus norvegicus, UniProt P14842); experiment: Compound was tested for binding affinity using [3H]MDL-100,907 at 5-hydroxytryptamine 2A receptor sites in rat cortical homogenate.
In short: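 Membranes (200-400 µg protein) from rat frontal cortex homogenate were incubated with 0.2 nM [3H]MDL100907 and competing drug for 15 min at 37 °C. The buffer was Tris-HCl pH 7.4 with EDTA, pargyline, CaCl2 and ascorbate. Bound and free ligand were separated by GF/C filtration and read by scintillation counting. Nonspecific binding was taken with 10 µM cinanserin. […] values come from at least three experiments, each in triplicate.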

[2] = target: 5-hydroxytryptamine receptor 2A (Rattus norvegicus) (UniProt P14842); experiment: Compound was tested for binding affinity at 5-hydroxytryptamine 2A receptor sites in rat cortical homogenate using [125I]-2,5-Dimethoxy -4-iodoamphetamine (DOI).
In short: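 Rat frontal cortex membranes were washed in 50 mM Tris-HCl pH 7.4 and preincubated at 37 °C in buffer with EDTA, pargyline, CaCl2 and ascorbate. They were incubated with [125I]DOI and test drug for 15 min at 37 °C, then filtered, and the filters were gamma-counted. Cinanserin (10 µM) defined nonspecific binding. Values come from at least three experiments, each in triplicate.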

[3] = system: Rattus norvegicus; experiment: Percentage of rats selecting the drug liver at dose of 1.36 mg/kg; assay type: functional
In short: (§1)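 Male Sprague–Dawley rats were trained in a two-lever FR50 food-reinforced task to discriminate LSD (0.08 mg/kg) or DOI (0.4 mg/kg) from saline. Test drugs were given i.p. in 0.9% saline 30 min before the session. The lever first pressed 50 times was scored as selected, and the result is the percentage of rats selecting the drug lever.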

[4] = system: Rattus norvegicus; experiment: Percentage of rats selecting the drug liver at dose of 0.68 mg/kg; assay type: functional; in short: as §1
[5] = system: Rattus norvegicus; experiment: Percentage of rats selecting the drug liver at dose of 0.02 mg/kg; assay type: functional; in short: as §1
[6] = system: Rattus norvegicus; experiment: Percentage of rats selecting the drug liver at dose of 0.01 mg/kg; assay type: functional; in short: as §1
[7] = system: Rattus norvegicus; experiment: Substitution tests were carried out for the compound in LSD- trained rats dosed with 0.02 mg/kg drug and the binding data was reported; assay type: functional
[8] = system: Rattus norvegicus; experiment: Percentage of rats selecting the drug liver at dose of 0.08 mg/kg; assay type: functional; in short: as §1
[9] = system: Rattus norvegicus; experiment: Percentage of rats selecting the drug liver at dose of 0.04 mg/kg; assay type: functional; in short: as §1
[10] = system: Rattus norvegicus; experiment: Substitution tests were carried out for the compound in LSD- trained rats dosed with 0.046 uM/kg drug and the binding data was reported; assay type: functional
[11] = system: Rattus norvegicus; experiment: Percentage of rats selecting the drug liver at dose of 0.2 mg/kg; assay type: functional; in short: as §1
[12] = system: Rattus norvegicus; experiment: Percentage of rats selecting the drug liver at dose of 0.4 mg/kg; assay type: functional; in short: as §1
[13] = system: Rattus norvegicus; experiment: Percentage of rats selecting the drug liver at dose of 0.1 mg/kg; assay type: functional; in short: as §1
[14] = system: Rattus norvegicus; experiment: Substitution tests were carried out for the compound in LSD- trained rats dosed with 0.06 mg/kg drug and the binding data was reported; assay type: functional
[15] = system: Rattus norvegicus; experiment: Substitution tests were carried out for the compound in DOI- trained rats dosed with 0.50 uM/kg drug and the binding data was reported; assay type: functional
In short: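 Rats trained on DOI (0.4 mg/kg i.p.) versus saline under an FR50 two-lever food schedule received the test drug i.p. in saline 30 min before testing. Quantal scoring used the lever first reaching 50 presses to give %SDL. ED50 and 95% CI were obtained by the Litchfield–Wilcoxon log-probit method when a dose reached ≥80% SDL.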

[16] = system: Rattus norvegicus; experiment: Percentage of rats selecting the drug liver at dose of 0.33 mg/kg; assay type: functional; in short: as §1
[17] = system: Rattus norvegicus; experiment: Substitution tests were carried out for the compound in DOI- trained rats dosed with 0.12 mg/kg drug and the binding data was reported; assay type: functional
[18] = system: Rattus norvegicus; experiment: Percentage of rats selecting the drug liver at dose of 0.65 mg/kg; assay type: functional; in short: as §1
[19] = system: Rattus norvegicus; experiment: Substitution tests were carried out for the compound in LSD- trained rats dosed with 0.25 uM/kg drug and the binding data was reported; assay type: functional
In short: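 Rats trained on LSD (0.08 mg/kg i.p.) versus saline under an FR50 two-lever food schedule received the test drug i.p. in 0.9% saline 30 min before the session. The lever first given 50 presses was scored as selected, giving %SDL. ED50 (95% CI) came from Litchfield–Wilcoxon log-probit analysis, and none was calculated where ≥50% of rats were disrupted.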

[20] = system: Rattus norvegicus; experiment: Percentage of rats selecting the drug liver at dose of 0.16 mg/kg; assay type: functional
In short: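 Male Sprague–Dawley rats (200-220 g) were trained in a two-lever FR 50 food-reinforced task to discriminate LSD (0.08 mg/kg) or DOI (0.4 mg/kg) from saline. Drugs were given i.p. in 0.9% saline 30 min before the session. Scoring was quantal: the lever first reaching 50 presses counted as selected, and %SDL is the percentage of rats choosing the drug lever.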

[21] = system: Rattus norvegicus; experiment: Percentage of rats selecting the drug liver at dose of 0.06 mg/kg; assay type: functional; in short: as §1
[22] = system: Rattus norvegicus; experiment: Percentage of rats selecting the drug liver at dose of 0.23 mg/kg; assay type: functional; in short: as §1
[23] = system: Rattus norvegicus; experiment: Percentage of rats selecting the drug liver at dose of 0.12 mg/kg; assay type: functional; in short: as §1
[24] = system: Rattus norvegicus; experiment: Percentage of rats selecting the drug liver at dose of 0.03 mg/kg; assay type: functional; in short: as §1

Sequence of 5-hydroxytryptamine receptor 2A (P14842 whole entry): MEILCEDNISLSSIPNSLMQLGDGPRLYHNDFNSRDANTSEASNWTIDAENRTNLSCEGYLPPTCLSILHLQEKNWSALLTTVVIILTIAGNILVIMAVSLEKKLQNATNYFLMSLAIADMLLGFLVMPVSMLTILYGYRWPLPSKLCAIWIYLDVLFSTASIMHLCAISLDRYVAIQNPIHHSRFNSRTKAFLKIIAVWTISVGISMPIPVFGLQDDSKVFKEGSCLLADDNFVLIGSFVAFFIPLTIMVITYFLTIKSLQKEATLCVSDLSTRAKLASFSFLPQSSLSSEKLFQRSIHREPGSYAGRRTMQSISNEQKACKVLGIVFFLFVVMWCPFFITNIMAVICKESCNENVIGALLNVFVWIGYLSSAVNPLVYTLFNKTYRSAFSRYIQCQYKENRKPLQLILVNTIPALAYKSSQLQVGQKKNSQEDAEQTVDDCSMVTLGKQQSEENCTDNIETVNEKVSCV
Sequence of 5-hydroxytryptamine receptor 2A (Rattus norvegicus) (P14842 whole entry): as above

CN1CCC[C@H]1Cc1c[nH]c2cc(O)ccc12
Ki [1]: 4.7 µM
K0.5 [2]: 290 nM

CN(C)CCc1c[nH]c2cccc(O)c12 [PSILOCIN]
Ki [1]: 0.39 µM
K0.5 [2]: 6 nM

COc1ccc2[nH]cc(C3CCN(C)C3)c2c1 (stereo not given)
Ki [1]: 1.3 µM
SDL [3]: 50%
SDL [4]: 33% and 14%
K0.5 [2]: 150 nM

CCN(CC)C(=O)[C@@H]1C=C2c3cccc4[nH]cc(c34)C[C@H]2N(C)C1 [LYSERGIDE]
SDL [5]: 78%
SDL [6]: 46%
ED50 [7]: 0.012 µmol/kg
SDL [8]: 100%
SDL [9]: 81%
ED50 [10]: 0.026 µmol/kg

COc1cc(CC(C)N)c(OC)cc1I (stereo not given)
SDL [11]: 89%
ED50 [7]: 0.12 µmol/kg
SDL [12]: 100%
SDL [13]: 56%
ED50 [10]: 0.28 µmol/kg

COc1ccc2[nH]cc(C[C@H]3CCCN3C)c2c1
Ki [1]: 0.4 µM
ED50 [14]: 0.14 µmol/kg
ED50 [15]: 0.32 µmol/kg
SDL ([8]; 0.08 mg/kg): 20% and 43%
SDL [16]: 82% and 88%
ED50 [17]: 0.11 µmol/kg
SDL [18]: 100%
ED50 [19]: 0.44 µmol/kg
SDL [20]: 63%
K0.5 [2]: 9.5 nM

CN1CCC[C@@H]1Cc1c[nH]c2cc(O)ccc12
Ki [1]: 0.21 µM
ED50 [14]: 0.06 µmol/kg
SDL [21]: 40% and 14%
ED50 [15]: 0.47 µmol/kg
SDL [22]: 100%
SDL [23]: 64% and 43%
ED50 [17]: 0.11 µmol/kg
SDL [24]: 30%
ED50 [19]: 0.25 µmol/kg
K0.5 [2]: 13 nM

COc1ccc2[nH]cc(CCN(C)C)c2c1 [MEBUFOTENIN]
Ki [1]: 1.6 µM
K0.5 [2]: 21 nM

COc1ccc2[nH]cc(C[C@@H]3CCCN3C)c2c1
Ki [1]: > 9.4 µM
K0.5 [2]: 64 nM

CN1CCC(c2c[nH]c3cccc(O)c23)C1 (stereo not given)
Ki [1]: 0.44 µM
K0.5 [2]: 82 nM
